Measurements: ChEMBL document CHEMBL4196114 (ACS Med Chem Lett, 2018)

Assays:
Leishmania infantum = test: Antileishmanial activity against Leishmania infantum MHOM/TN/80/IPT1 promastigotes after 72 hrs by MTT assay; assay type: functional, organism-based; conditions: MHOM/TN/80/IPT1, 72 h
Outline: (§1)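 Promastigotes grown in Schneider's medium with 10% FCS at 22 °C. Assay in RPMI with 10% FCS, 20 mM Hepes and 2 mM glutamine, 5×10⁶ parasites/mL, seven serial dilutions from DMSO stocks, 72 h at 22 °C. MTT added for 3 h, pellet lysed in SDS/DMF, A550 read against 650 nm reference. IC50 given as mean of separate duplicate experiments; amphotericin B as reference.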

Leishmania tropica = test: Antileishmanial activity against Leishmania tropica MHOM/IT/2012/ISS3130 promastigotes after 72 hrs by MTT assay; assay type: functional, organism-based; conditions: MHOM/IT/2012/ISS3130, 72 h; outline: as §1
THP-1 = test: Cytotoxicity against PMA-differentiated human THP1 cells after 72 hrs by MTT assay; assay type: cell-based; conditions: THP-1, 72 h
Outline: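 THP-1 cells at 5×10⁵ cells/mL, differentiated with 0.1 μM PMA for 48 h, then exposed to serial dilutions for 72 h. Viability read by MTT; IC50 for growth inhibition. Duplicate experiments, mean reported.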

[1] = Selectivity index, ratio of IC50 for PMA-differentiated human THP1 cells to IC50 for Leishmania infantum MHOM/TN/80/IPT1 promastigotes; assay type: toxicity; conditions: read-out: Ratio IC50
[2] = Selectivity index, ratio of IC50 for PMA-differentiated human THP1 cells to IC50 for Leishmania tropica MHOM/IT/2012/ISS3130 promastigotes; assay type: toxicity; conditions: read-out: Ratio IC50

| SMILES | IC50 (Leishmania infantum) [nM] | IC50 (Leishmania tropica) [nM] | IC50 (THP-1) [nM] | selectivity ratio [1] | selectivity ratio [2] |
| --- | --- | --- | --- | --- | --- |
| Fc1ccc2scc(C#CCNCCCCNc3ccnc4ccccc34)c2c1 | 1020 | 1370 | 7110 | 7 | 5.2 |
| Nc1cnc2cc(Cl)ccc2c1NCCCNCC12CC3CC(CC(C3)C1)C2 | 1770 | 1300 | 6390 | 3.6 | 4.9 |
| Clc1ccc2c(NCCCCCNCCC34CC5CC(CC(C5)C3)C4)ccnc2c1 | 730 | 660 | 1810 | 2.5 | 2.7 |
| CCN(CC)CCCC(C)Nc1c([N+](=O)[O-])cnc2cc(Cl)ccc12 (stereo not given) | 6490 | 2960 | > 110000 | > 16.9 | > 37 |
| CN(CCCCCCCCNc1ccnc2ccccc12)Cc1ccc(-c2ccc(-c3ccc(C#N)cc3)s2)cc1 | 800 | 1060 | 3850 | 4.8 | 3.6 |
| Fc1ccc2scc(-c3ccc(CNCCCCNc4ccnc5cc(Cl)ccc45)cc3)c2c1 | 1020 | 850 | 4280 | 4.2 | 5 |
| c1ccc2c(NCCCCNCc3csc4ccccc34)ccnc2c1 | 640 | 680 | 3760 | 5.8 | 5.5 |
| O=[N+]([O-])c1cnc2cc(Cl)ccc2c1NCCCNCC12CC3CC(CC(C3)C1)C2 | 1910 | 2240 | 12600 | 6.6 | 5.6 |
| N#Cc1ccc(-c2ccc(-c3ccc(CNCCCCNc4ccnc5cc(Cl)ccc45)cc3)s2)cc1 | 2300 | 1940 | 5010 | 2.2 | 2.6 |
| CCN(CC)CCCNc1c(N)cnc2cc(Cl)ccc12 | 16600 | 9350 | > 65200 | > 3.9 | > 7 |
| N#Cc1ccc(-c2ccc(-c3ccc(CNCCCCNc4ccnc5ccccc45)cc3)s2)cc1 | 1220 | 1540 | 2800 | 2.3 | 1.8 |
| CCN(CC)CCCNc1ccnc2c1CCCC2 | > 76500 | > 76500 | > 76500 | > 1 | > 1 |
| Fc1ccc2scc(-c3ccc(CNCCCNc4ccnc5ccccc45)cc3)c2c1 | 1030 | 810 | 2310 | 2.2 | 2.8 |
| CCN(CC)CCCNc1c([N+](=O)[O-])cnc2cc(Cl)ccc12 | 8670 | 2770 | 23700 | 2.7 | 8.5 |
| CC(CCNCCC12CC3CC(CC(C3)C1)C2)Nc1ccnc2ccccc12 (stereo not given) | 2400 | 2350 | 4900 | 2 | 2.1 |
| CN(CCCCCCCCNc1ccnc2c1CCCC2)Cc1ccc(-c2ccc(-c3ccc(C#N)cc3)s2)cc1 | 830 | 800 | 3680 | 4.4 | 4.6 |
| CCN(CC)CCCC(C)Nc1c(N)cnc2cc(Cl)ccc12 (stereo not given) | 16600 | 6630 | > 59700 | > 3.6 | > 9 |
| N#Cc1ccc(-c2ccc(-c3ccc(CNCCCCCNc4ccnc5cc(Cl)ccc45)cc3)s2)cc1 | 5420 | 7110 | 8100 | 1.5 | 1.1 |
| CCN(CC)CCCC(C)Nc1ccnc2c1CCCC2 (stereo not given) | > 69100 | > 69100 | > 69100 | > 1 | > 1 |
| N#Cc1ccc(-c2ccc(-c3ccc(CNCCCCCCCCNc4ccnc5ccccc45)cc3)s2)cc1 | 350 | 300 | 1380 | 4 | 4.6 |
